≈ marks a conversion by molar mass, not a printed value.
Legend:
Assay type in all cases: functional
[1] = tested on: Bacillus cereus; assay: Antibacterial activity against Bacillus cereus ATCC 10702 after 20 hrs by MTT assay; conditions: ATCC 10702, 20 h
Method in brief: (§1)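 Twofold broth doubling-dilution in nutrient broth. Overnight 37 °C cultures diluted to about 10^5 cells/mL. Compounds from 1 mg/mL MeOH stocks were dried in the first wells, then redissolved in DMSO, broth and culture before serial dilution. Plates held 20 h at 37 °C in a moist atmosphere. 0.25% aqueous MTT was added and plates reincubated 4 h; violet turbid wells scored as living bacteria.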

[2] = tested on: Staphylococcus epidermidis; assay: Antibacterial activity against Staphylococcus epidermidis ATCC 12228 after 20 hrs by MTT assay; conditions: ATCC 12228, 20 h; method in brief: as §1
[3] = tested on: Micrococcus luteus; assay: Antibacterial activity against Micrococcus luteus ATCC 9341 after 20 hrs by MTT assay; conditions: ATCC 9341, 20 h; method in brief: as §1

| SMILES | MIC [1] | MIC [2] | MIC [3] |
| --- | --- | --- | --- |
| C=C(C)[C@@H]1CC23C(=O)C(C(=O)C(C)C)=C(O)[C@](C)(C[C@H]2C1(C)C)C3=O [LALIBINONE A] | 64 µg/mL (≈ 186 µM) | 64 µg/mL (≈ 186 µM) | 64 µg/mL (≈ 186 µM) |
| CC(C)C(=O)C1=C(O)[C@]2(C)C[C@H]3C(C)(C)CCC3(C1=O)C2=O [LALIBINONE E] | > 128 µg/mL | > 256 µg/mL | > 128 µg/mL |
| C=C(C)[C@H]1CC23C(=O)C(C(=O)C(C)C)=C(O)[C@](C)(C[C@H]2C1(C)C)C3=O [LALIBINONE B] | 64 µg/mL (≈ 186 µM) | 128 µg/mL (≈ 372 µM) | 64 µg/mL (≈ 186 µM) |
| C=C(C)[C@H]1CC23C(=O)[C@@](C)(C[C@H]2C1(C)C)C(=O)C(C(=O)C(C)CC)=C3O (stereo partly drawn) [LALIBINONE D] | 16 µg/mL (≈ 44.6 µM) | 32 µg/mL (≈ 89.3 µM) | 64 µg/mL (≈ 179 µM) |
| C=C(C)[C@@H]1CC23C(=O)[C@@](C)(C[C@H]2C1(C)C)C(=O)C(C(=O)C(C)CC)=C3O (stereo partly drawn) [LALIBINONE C] | 16 µg/mL (≈ 44.6 µM) | 32 µg/mL (≈ 89.3 µM) | 64 µg/mL (≈ 179 µM) |
| O=C(N[C@H](CO)[C@H](O)c1ccc([N+](=O)[O-])cc1)C(Cl)Cl [CHLORAMPHENICOL] | 2 µg/mL (≈ 6.19 µM) | 4 µg/mL (≈ 12.4 µM) | 1 µg/mL (≈ 3.09 µM) |
